Measurements from ChEMBL document CHEMBL1128718, “2-Substituted penems with amino acid-related side chains: synthesis and antibacterial activity of a new series of beta-lactam antibiotics” (1995).
In brackets after ≈: the same amount, converted by molar mass.

Assays:
Assay type in all cases: functional
[1] = tested on: Clostridium perfringens; assay: In Vitro Anti Bacterial Activity (MIC90) against 90% of tested clinical Isolates of Clostridium perfringens(27)
Procedure, shortened: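 MIC90 over clinical isolates of this anaerobic species, taken from the MIC distribution. Anaerobes were tested on Wilkins-Chalgren agar with an inoculum of 10⁵ cells/mL and incubated 24–48 h at 37 °C.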

[2] = tested on: Staphylococcus aureus; assay: In vitro antibacterial activity against Sa(I) Staphylococcus aureus ATCC 29213
Procedure, shortened: (§1)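 MIC was determined in Mueller Hinton 2 medium with an inoculum of 10⁴ cells/mL and incubation for 24 h at 37 °C. Strains: Sa(I) is S. aureus ATCC 29213; Sa MR(I) is a heterogeneous methicillin-resistant S. aureus; Sa MR(II) is a homogeneous methicillin-resistant S. aureus.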

[3] = tested on: Providencia stuartii; assay: In Vitro Anti Bacterial Activity (MIC90) against 90% of tested clinical Isolates of Providencia stuartii(10)
Procedure, shortened: (§2)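 Over 500 clinical isolates tested in total; the line gives the isolate count. MIC90 for aerobes by dilution in Mueller Hinton 2 medium, inoculum 10⁴ cells/mL, incubated 24 h at 37 °C.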

[4] = tested on: Escherichia coli; assay: In Vitro antibacterial activity against (Ec SHV) Escherichia coli […] strain
Procedure, shortened: (§3)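 Panel of standard ATCC strains plus modified strains: methicillin-resistant, hyperpermeable, β-lactamase-producing (TEM1, TEM2, SHV) and β-lactamase-lacking. MIC determined in Mueller Hinton 2 medium, inoculum 10⁴ cells/mL, incubated 24 h at 37 °C.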

[5] = tested on: Haemophilus influenzae; assay: In Vitro Anti Bacterial Activity (MIC90) against 90% of tested clinical Isolates of Haemophilus Influenzae(21)
Procedure, shortened: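 Clinical isolates. MIC90 in Haemophilus Test Medium Base plus Haemophilus Test Medium Supplement, inoculum 10⁴ cells/mL, incubated 24–48 h at 37 °C.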

[6] = tested on: Escherichia coli; assay: In Vitro antibacterial activity against (Ec TEM1) Escherichia coli […] strain; procedure, shortened: as §3
[7] = tested on: Staphylococcus aureus; assay: In Vitro Anti Bacterial Activity (MIC90) against 90% of tested clinical Isolates of Staphylococcus aureus MS (6); procedure, shortened: as §2
[8] = tested on: Stenotrophomonas maltophilia; assay: In Vitro Anti Bacterial Activity (MIC90) against 90% of tested clinical Isolates of Xanthomonas maltophilia(9); procedure, shortened: as §2
[9] = tested on: Acinetobacter calcoaceticus subsp. anitratus; assay: In Vitro Anti Bacterial Activity (MIC90) against 90% of tested clinical Isolates of Acinetobacter anitratus(20); procedure, shortened: as §2
[10] = tested on: Escherichia coli; assay: In Vitro antibacterial activity against (Ec DC2) hyperpermeable Escherichia coli strain; procedure, shortened: as §3
[11] = tested on: Staphylococcus aureus; assay: In vitro antibacterial activity against Sa(II) Staphylococcus aureus ATCC 25923; procedure, shortened: as §3
[12] = tested on: Enterococcus faecium; assay: In Vitro Anti Bacterial Activity (MIC90) against 90% of tested clinical Isolates of Enterococcus faecium(47); procedure, shortened: as §2
[13] = tested on: Pseudomonas aeruginosa; assay: In Vitro antibacterial activity against (Pa) hyperpermeable Pseudomonas aeruginosa […] strain; procedure, shortened: as §3
[14] = tested on: Staphylococcus aureus; assay: In vitro antibacterial activity against Sa MR(I) heterogeneous methicillin resistant Staphylococcus aureus; procedure, shortened: as §1
[15] = tested on: Escherichia coli; assay: In Vitro antibacterial activity against (Ec L) Escherichia coli […] strain; procedure, shortened: as §3
[16] = tested on: Escherichia coli; assay: In Vitro antibacterial activity against (Ec TEM2) Escherichia coli […] strain; procedure, shortened: as §3
[17] = tested on: Providencia rettgeri; assay: In Vitro Anti Bacterial Activity (MIC90) against 90% of tested clinical Isolates of Providencia rettgeri(10); procedure, shortened: as §2
[18] = tested on: Klebsiella aerogenes; assay: In Vitro Anti Bacterial Activity (MIC90) against 90% of tested clinical Isolates of Enterobacter aerogenes(19); procedure, shortened: as §2
[19] = tested on: Pseudomonas aeruginosa; assay: In Vitro antibacterial activity against (Pa G242) hyperpermeable Pseudomonas aeruginosa strain; procedure, shortened: as §3
[20] = tested on: Streptococcus agalactiae; assay: In Vitro Anti Bacterial Activity (MIC90) against 90% of tested clinical Isolates of Streptococcus agalactiaeB(21)
[21] = tested on: Streptococcus pyogenes; assay: In Vitro Anti Bacterial Activity (MIC90) against 90% of tested clinical Isolates of Streptococcus pyogenes(31)
[22] = tested on: Proteus vulgaris; assay: In Vitro Anti Bacterial Activity (MIC90) against 90% of tested clinical Isolates of Proteus vulgaris(10); procedure, shortened: as §2
[23] = tested on: Escherichia coli; assay: In Vitro Anti Bacterial Activity (MIC90) against 90% of tested clinical Isolates of Escherichia coli; procedure, shortened: as §2
[24] = tested on: Moraxella catarrhalis; assay: In Vitro Anti Bacterial Activity (MIC90) against 90% of tested clinical Isolates of Branhamella catarrhalis(27)
[25] = tested on: Bacteroides fragilis; assay: In Vitro Anti Bacterial Activity (MIC90) against 90% of tested clinical Isolates of Bacteroides fragilis(15)
Procedure, shortened: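 Anaerobic clinical isolates. MIC90 by dilution in Wilkins-Chalgren agar, inoculum 10⁵ cells/mL, incubated 24–48 h at 37 °C.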

[26] = tested on: Klebsiella pneumoniae; assay: In Vitro Anti Bacterial Activity (MIC90) against 90% of tested clinical Isolates of Klebsiella pneumoniae(20); procedure, shortened: as §2
[27] = tested on: Staphylococcus epidermidis; assay: In Vitro Anti Bacterial Activity (MIC90) against 90% of tested clinical Isolates of Staphylococcus epidermidis (13); procedure, shortened: as §2
[28] = tested on: Staphylococcus aureus; assay: In Vitro Anti Bacterial Activity (MIC90) against 90% of tested clinical Isolates of Staphylococcus aureus MV (20)
[29] = tested on: Yersinia sp.; assay: In Vitro Anti Bacterial Activity (MIC90) against 90% of tested clinical Isolates of Yersinia species(20); settings: Yersinia sp. (in: enterobacteria)
[30] = tested on: Aeromonas; assay: In Vitro Anti Bacterial Activity (MIC90) against 90% of tested clinical Isolates of Aeromonas species(21); procedure, shortened: as §2
[31] = tested on: Citrobacter freundii; assay: In Vitro Anti Bacterial Activity (MIC90) against 90% of tested clinical Isolates of Citrobacter freundii(20); procedure, shortened: as §2
[32] = tested on: Morganella morganii; assay: In Vitro Anti Bacterial Activity (MIC90) against 90% of tested clinical Isolates of Morganella morganii(10); procedure, shortened: as §2
[33] = tested on: Listeria monocytogenes; assay: In Vitro Anti Bacterial Activity (MIC90) against 90% of tested clinical Isolates of Listeria monocytogenes (20); procedure, shortened: as §2
[34] = tested on: Enterococcus faecalis; assay: In Vitro Anti Bacterial Activity (MIC90) against 90% of tested clinical Isolates of Enterococcus faecalis(47); procedure, shortened: as §2
[35] = tested on: Proteus mirabilis; assay: In Vitro Anti Bacterial Activity (MIC90) against 90% of tested clinical Isolates of Proteus mirabilis(16); procedure, shortened: as §2
[36] = tested on: Pseudomonas aeruginosa; assay: In Vitro Anti Bacterial Activity (MIC90) against 90% of tested clinical Isolates of Pseudomonas aeruginosa(11); procedure, shortened: as §2
[37] = tested on: Streptococcus pneumoniae; assay: In Vitro Anti Bacterial Activity (MIC90) against 90% of tested clinical Isolates of Streptococcus pneumoniae (23)
[38] = tested on: Staphylococcus aureus; assay: In vitro antibacterial activity against Sa MR(II) homogeneous methicillin resistant Staphylococcus aureus; procedure, shortened: as §1
[39] = tested on: Pseudomonas aeruginosa; assay: In Vitro antibacterial activity against (Pa) Pseudomonas aeruginosa ATCC 27853; procedure, shortened: as §3
[40] = tested on: Escherichia coli; assay: In Vitro antibacterial activity against (Ec) Escherichia coli ATCC 25922; procedure, shortened: as §3
[41] = tested on: Enterococcus faecalis; assay: In Vitro antibacterial activity against (Ef) Enterococcus faecalis ATCC 29212; procedure, shortened: as §3

For `C[C@@H](O)[C@H]1C(=O)N2C(C(=O)O)=C(CN3CCC[C@H]3C(N)=O)S[C@H]12`, the MIC90 [1] was 1 µg/mL (≈ 2.93 µM), the MIC [2] was 0.12 µg/mL (≈ 0.352 µM) and the MIC90 [3] was 4 µg/mL (≈ 11.7 µM). The MIC [4] was 2 µg/mL (≈ 5.86 µM), the MIC90 [5] was 4 µg/mL (≈ 11.7 µM) and the MIC [6] was 2 µg/mL (≈ 5.86 µM). It also gave an MIC90 [7] of 0.06 µg/mL (≈ 0.176 µM), an MIC90 [8] greater than 64 µg/mL and an MIC90 [9] of 16 µg/mL (≈ 46.9 µM). For the same compound, the MIC [10] was 2 µg/mL (≈ 5.86 µM), the MIC [11] was 0.015 µg/mL (≈ 0.0439 µM) and the MIC90 [12] was greater than 64 µg/mL. It also gave an MIC [13] of 1 µg/mL (≈ 2.93 µM), an MIC [14] of 0.5 µg/mL (≈ 1.46 µM) and an MIC [15] of 2 µg/mL (≈ 5.86 µM). It also gave an MIC [16] of 2 µg/mL (≈ 5.86 µM), an MIC90 [17] of 4 µg/mL (≈ 11.7 µM) and an MIC90 [18] of 16 µg/mL (≈ 46.9 µM). The MIC [19] was 2 µg/mL (≈ 5.86 µM), the MIC90 [20] was 0.03 µg/mL (≈ 0.0879 µM) and the MIC90 [21] was 0.06 µg/mL (≈ 0.176 µM). For the same compound, the MIC90 [22] was 4 µg/mL (≈ 11.7 µM), the MIC90 [23] was 0.12 µg/mL (≈ 0.352 µM) and the MIC90 [24] was 0.25 µg/mL (≈ 0.732 µM). It also gave an MIC90 [25] of 16 µg/mL (≈ 46.9 µM), an MIC90 [26] of 0.5 µg/mL (≈ 1.46 µM) and an MIC90 [27] of 0.12 µg/mL (≈ 0.352 µM). The MIC90 [28] was 8 µg/mL (≈ 23.4 µM), the MIC90 [29] was 0.25 µg/mL (≈ 0.732 µM) and the MIC90 [30] was 0.5 µg/mL (≈ 1.46 µM). The MIC90 [31] was 0.5 µg/mL (≈ 1.46 µM), the MIC90 [32] was 4 µg/mL (≈ 11.7 µM) and the MIC90 [33] was 0.5 µg/mL (≈ 1.46 µM). The MIC90 [34] was 8 µg/mL (≈ 23.4 µM), the MIC90 [35] was 4 µg/mL (≈ 11.7 µM) and the MIC90 [36] was greater than 64 µg/mL. It also gave an MIC90 [37] of 0.06 µg/mL (≈ 0.176 µM), an MIC [38] of 2 µg/mL (≈ 5.86 µM) and an MIC [39] of 64 µg/mL (≈ 187 µM).

With `C[C@@H](O)[C@H]1C(=O)N2C(C(=O)O)=C(CN3C[C@H](O)C[C@H]3C(N)=O)S[C@H]12` the MIC90 [1] was 0.25 µg/mL (≈ 0.7 µM), the MIC [2] was 0.12 µg/mL (≈ 0.336 µM) and the MIC90 [3] was 4 µg/mL (≈ 11.2 µM). For the same compound, the MIC [4] was 0.25 µg/mL (≈ 0.7 µM), the MIC90 [5] was 4 µg/mL (≈ 11.2 µM) and the MIC [6] was 0.12 µg/mL (≈ 0.336 µM). The MIC90 [7] was 0.12 µg/mL (≈ 0.336 µM), the MIC90 [8] was greater than 64 µg/mL and the MIC90 [9] was 16 µg/mL (≈ 44.8 µM). It also gave an MIC [10] of 0.12 µg/mL (≈ 0.336 µM), an MIC [11] of 0.12 µg/mL (≈ 0.336 µM) and an MIC90 [12] greater than 64 µg/mL. It also gave an MIC [13] of 0.2 µg/mL (≈ 0.56 µM), an MIC [14] of 0.25 µg/mL (≈ 0.7 µM) and an MIC [15] of 0.03 µg/mL (≈ 0.0839 µM). For the same compound, the MIC [16] was 0.25 µg/mL (≈ 0.7 µM), the MIC90 [17] was 4 µg/mL (≈ 11.2 µM) and the MIC90 [18] was 16 µg/mL (≈ 44.8 µM). For the same compound, the MIC [19] was 0.06 µg/mL (≈ 0.168 µM), the MIC90 [20] was 0.06 µg/mL (≈ 0.168 µM) and the MIC90 [21] was 0.03 µg/mL (≈ 0.0839 µM). For the same compound, the MIC90 [22] was 4 µg/mL (≈ 11.2 µM), the MIC90 [23] was 0.015 µg/mL (≈ 0.042 µM) and the MIC90 [24] was 1 µg/mL (≈ 2.8 µM). The MIC90 [25] was 32 µg/mL (≈ 89.5 µM), the MIC90 [26] was 0.5 µg/mL (≈ 1.4 µM) and the MIC90 [27] was 1 µg/mL (≈ 2.8 µM). It also gave an MIC90 [28] greater than 32 µg/mL, an MIC90 [29] of 0.15 µg/mL (≈ 0.42 µM) and an MIC [40] of 0.03 µg/mL (≈ 0.0839 µM). It also gave an MIC90 [30] of 2 µg/mL (≈ 5.6 µM), an MIC90 [31] of 1 µg/mL (≈ 2.8 µM) and an MIC90 [32] of 8 µg/mL (≈ 22.4 µM). It also gave an MIC90 [33] of 0.12 µg/mL (≈ 0.336 µM), an MIC90 [34] of 8 µg/mL (≈ 22.4 µM) and an MIC90 [35] of 4 µg/mL (≈ 11.2 µM). For the same compound, the MIC90 [36] was greater than 64 µg/mL, the MIC90 [37] was 0.03 µg/mL (≈ 0.0839 µM) and the MIC [41] was 2 µg/mL (≈ 5.6 µM). The MIC [38] was 8 µg/mL (≈ 22.4 µM) and the MIC [39] was greater than 64 µg/mL.
